An excerpt weighted towards active compounds, which were near 7.1% of everything screened.
bCat KO growth: primary screen for growth suppressors in beta-catenin knockout HCT116 cells (colon tumor, human) | HCT116 beta-catenin knockout viability, CellTiter-Glo, 60 h; stronger effect = lower value | viability, % at 10 µM | 140,000 tested, 1.5% active | AID 818, 2007;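 active = viability at or under a set limit, the compound median less 4 SD, cut at about 6% in these data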;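 also: 0% = Hyamine 1622 control at 20 µM and 100% = untreated cell control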
H69AR growth 86K: proliferation blockers of H69AR lung cancer cells, primary screen, cell-based, human, 86K library; viability, % at 10 µM; 85,000 tested, 6% active; AID 598, 2007; H69AR lung tumor viability, ATP luminescence, 72 h; stronger effect = lower value;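 active = viability at or below 40%; inactive = viability above 40%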;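 also: multidrug resistant small cell line overexpressing MRP-1 efflux transporter; 100% = mean luminescence of untreated control wells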
Cav32 inh: Cav3.2 calcium influx blockers – cell-based, Fluo-4 calcium fluorescence, FDSS, MLSMR library, primary screen | Voltage-dependent T-type calcium channel subunit alpha-1H (Homo sapiens), O95180 | Cav3.2-expressing cells; stronger effect = lower value | B-score at 10 µM | 100,000 tested, 4% active | AID 449739, 2010;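 active = single-dose well whose peak fluorescence ratio is a statistical outlier from its plate by either plate-standardised score or position-corrected B-score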
Fibroblast inh: antiproliferative effect on LL 47 fibroblasts – human, LL 47 cells, CellTiter-Glo luminescence, primary screen; 85,000 tested, 1.1% active; LL 47 human lung fibroblast viability, ATP luminescence; stronger effect = lower value; viability, % at 10 µM;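 active = viability at or below 50% in the single dose screen; inactive = viability above 50%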;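 also: compound exposure lasted 72 h before the ATP readout; 100% = median luminescence of untreated cell-only wells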
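Test system: LL 47 human lung fibroblasts / Quantity: 1,150 cells in each well / Medium: IMEM growth medium with 15% fetal bovine serum / Incubation: 72 h compound exposure at 37 °C after overnight plating / Detection: CellTiter-Glo luminescence measuring cellular ATP / Read-out: % viability versus median cells-only luminescence / Benchmarks: cell-only wells, no compound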
HUVEC prolif 384: inhibitors of HUVEC proliferation, primary screen, cell-based, 384-well; CellTiter-Glo luminescence, 72 h; stronger effect = lower value; AID 648, 2007; 86,000 tested, 1.1% active; viability, % at 10 µM (by protocol);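 active = viability at or below 30%; inactive = viability above 30%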;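 also: 100% = median luminescence of DMSO-only cell control wells on each plate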
PTEN del growth: growth suppression of PTEN-null HCT116, primary screen, cell-based, CellTiter-Glo. viability, % at 10 µM. 140,000 tested, 1.2% active. HCT116 PTEN-null viability, 60 h; stronger effect = lower value. AID 827, 2007;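 active = viability at or below a set limit, 4 SD under the median of all tested compounds, cut at about 3.7% in these data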;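 also: PTEN knockout HCT116 line with beta catenin targeted HCT116 as companion control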
Numbers without * were called inactive; . = no result shown.

SMILES | bCat KO growth | H69AR growth 86K | Cav32 inh | Fibroblast inh | HUVEC prolif 384 | PTEN del growth
CCC(C)c1nc2ccsc2c(N2CCOC2=O)c1-c1ccccc1 (centres undefined) | . | . | -1.48 | . | . | .
Cc1ccc(O)c(C(CC(=O)N2CCCC2)c2ccccc2)c1 (centres undefined) | 76.7 | 97.3 | . | 109.1 | 97.4 | 80.7
CCCSc1nnc(NC(=O)c2sc3nc(-c4cccs4)ccc3c2N)s1 | 94.8 | . | -9.92* | . | . | 105.3
O=C(CSc1nc2ccccc2c(=O)n1CCCC(=O)N1CCCC1)NCc1ccco1 | 99.5 | 75.7 | 1.71 | 90.5 | 94.5 | 99.2
CCCCNC(=O)c1c(CSc2ccccc2)noc1C(=O)NCc1ccccc1 | . | . | 0.845 | . | . | .
Cc1c(NC(=O)c2nn3c(C(F)(F)F)cc(-c4ccccc4)nc3c2Cl)c(=O)n(-c2ccccc2)n1C | 74.7 | . | . | . | . | 74.7
COC(=O)C1=C(C(=O)OC)[C@@H]2N(C)c3ccc(OC)cc3[C@@]23C[C@@H](C(=O)OC)N=C3N1 | . | . | 0.952 | . | . | .
Cc1noc(C)c1CSc1nc2ccccc2c(=O)n1-c1ccc(Cl)cc1 | 26.2 | 14.5* | -2.91 | 80.0 | 57.8 | 23.5
N=c1n(CCO)c2ccccc2n1Cc1ccccc1Cl | 76.3 | 95.9 | 0.794 | 93.3 | 96.0 | 79.8
NC(=O)c1ccc(N=Cc2ccc([N+](=O)[O-])s2)cc1 | 1.6* | . | . | . | . | 1.3*
COC(=O)c1ccc2nc(Nc3nc4ccc(F)cc4s3)sc2c1 | 81.8 | . | . | . | . | 87.2
C#CCSc1nsc(SCC#C)c1C#N | 2.7* | . | 0.129 | . | . | 5.3
Cn1c(CCNC(=O)c2cccs2)nnc1SCC(=O)Nc1nc(-c2ccccc2)cs1 | 96.8 | 82.8 | 0.521 | 101.1 | 81.1 | 90.5
Fc1ccccc1NC(=S)NN(Cc1ccccc1)c1ccccc1 | 80.7 | . | -3.31 | . | . | 81.5
COc1ccc2c(c1)c(=O)oc1c(C)c3occ(C)c3cc12 | . | 34.6* | . | 101.7 | 115.5 | .
Cc1cc(NC(c2cccnc2)c2ccc3cccnc3c2O)no1 (centres undefined) | 4.3* | 30.6* | 0.949 | 3.9* | 57.2 | 5.2
Cc1ccc(C)n1-n1c(C)nc2scc(-c3ccccc3)c2c1=O | 87.8 | 77.2 | -6.86* | 97.9 | 91.1 | 81.0
CCCN(CCC)S(=O)(=O)c1ccc(C(=O)Nc2nnc(CSC)o2)cc1 | 36.4 | 32.0* | -1.46 | 83.8 | 61.1 | 24.1
O=C(c1ccc(Cl)c(Cl)c1)N1CCC(=O)N(C(COCc2ccccc2)Cc2ccccc2)CC1 (centres undefined) | 63.5 | . | -5* | . | . | 62.0
O=C([C@H](Cc1ccccc1)NS(=O)(=O)c1ccc(Cl)cc1)N1CC[C@@]2(O)CCCC[C@H]2C1 | 68.3 | 46.3 | -3.34* | 101.8 | 81.8 | 48.4
COc1cccc(N2CCN(c3ncnc4c3cnn4-c3ccc(C)cc3C)CC2)c1 | 1.7* | 55.5 | 1.44 | 33.2* | 2.2* | 3.1*
O=C(Nc1nc2ccccc2s1)C1CC(=O)N(c2ccc(F)cc2)C1 (centres undefined) | 87.7 | 54.5 | -4.57* | 95.4 | 87.0 | 92.0
O=C(CO/N=C/c1ccc2c(c1)OCO2)Nc1cccc(Br)c1 | 85.7 | . | . | . | . | 88.9
COc1cc(NS(=O)(=O)c2ccc(C)cc2C)cc(OC)c1OC | 41.5 | 24.5* | -2.03 | 93.6 | 86.7 | 48.2
O=C(CCl)Nc1cccc(-c2cnc3ccccc3n2)c1 | 5.1* | 1.5* | 0.456 | 2.7* | 4.1* | 3.0*
SMILES | bCat KO growth | H69AR growth 86K | Cav32 inh | Fibroblast inh | HUVEC prolif 384 | PTEN del growth
C#CCn1c(=NC(=O)c2ccc(S(=O)(=O)N3CCc4ccccc4C3)cc2)sc2cc(S(N)(=O)=O)ccc21 | 1.4* | . | . | . | . | 1.5*
COc1ccc(-c2c([C@H]3[C@H]4C=CC[C@@H](C)[C@@H]4C(=O)N3Cc3ccccc3)ccc3ccccc23)cc1OC | . | . | -1.4 | . | . | .
OC1(c2cccc(C(F)(F)F)c2)CCN(Cc2nnnn2CCc2ccccc2)CC1 | 82.8 | 92.8 | -5.58* | 98.7 | 95.4 | 57.4
CCc1ccc(C(=O)c2cncc(Br)c2)cc1 | 86.6 | 93.8 | -0.358 | 94.9 | 83.5 | 75.9
CC(C)(C)n1nnnc1CN1C2CCC1CC(NC(=O)Nc1ccccc1)C2 (centres undefined) | 92.2 | 91.6 | 1.2 | 106.8 | 96.9 | 110.2
COc1ccc2c(C)cc(Sc3nnnn3-c3ccccc3)nc2c1 | 94.6 | . | . | . | . | 92.2
C[C@]12CC[C@@H]3c4ccc(O)cc4CC[C@H]3[C@@H]1C[C@@H](O)[C@@H]2O | 101.2 | . | -4.57* | . | . | 91.9
Cc1cc([N+](=O)[O-])ccc1NC(=S)NC(=O)Cc1ccccc1 | 94.8 | 109.7 | -1.33 | 114.4 | 122.1 | 96.4
COCCn1c(SCC(=O)Nc2ccc(Cl)c(S(=O)(=O)N(C)C)c2)nc2ccccc21 | 67.3 | . | -6.22* | . | . | 73.7
CCOC(=O)Cn1nnnc1CN(Cc1ccc(OC)cc1)Cc1cc2cc(CC)ccc2[nH]c1=O | 82.7 | 84.2 | -5.38* | 106.0 | 84.2 | 80.6
Cc1ccc(OCC(=O)N/N=C/c2cccn2C)cc1 | 96.5 | 103.0 | 0.157 | 104.8 | 96.8 | 98.5
COc1cc(OC)cc(C(=O)N[C@H](C(=O)OCC(=O)Nc2ccc(C(C)C)cc2)C(C)C)c1 | 83.8 | . | . | . | . | 86.3
CCCCS(=O)(=O)/C=C\C=C/S(=O)(=O)CCCC | 1.7* | 1.0* | . | 2.5* | 49.2* | 2.0*
CCNC(=S)N(Cc1cccs1)Cc1cc2cc(OCC)ccc2[nH]c1=O | 76.0 | . | . | . | . | 82.3
CCOc1ccc(-c2nnn(CC(=O)N3CCCC3)n2)cc1OCC | 102.1 | 83.4 | 0.776 | 97.7 | 90.3 | 103.5
Cc1cccc(-c2c3c(=O)n(C)c(=O)n(C)c3cn2C(C)(C)C)c1 | 85.6 | 58.9 | 1.28 | 86.5 | 89.2 | 94.3
CC(=O)Nc1ccc(S(C)(=O)=O)c(C)c1 | 103.7 | . | . | . | . | 101.7
CCOC(=O)c1c(NC(=O)CSc2nc3c(c(=O)n(C)c(=O)n3C)n2CC)sc(C)c1C | . | 4.0* | . | 88.5 | 52.7 | .
Cc1nn(Cc2c(Cl)cccc2Cl)c(C)c1NC(=O)c1cc(C(C)C)on1 | 64.0 | 7.7* | -1.06 | 34.8* | 71.6 | 30.4
O=C(COC(=O)CNC(=O)c1sc2ccccc2c1Cl)Nc1c(Cl)cc(Cl)cc1Cl | 98.0 | . | . | . | . | 97.2
CCCCOc1ccccc1Cn1c(=O)oc2ccc(C)cc21 | 86.6 | . | -1.82 | . | . | 93.7
O=c1ccn(-c2cccc(C(F)(F)F)c2)nc1-c1ccn(-c2cccc(Cl)c2)n1 | 79.8 | . | -5.69* | . | . | 70.8
Cc1cccc(NS(=O)(=O)c2cc(C(=O)OC(C)C(=O)NCc3ccc4c(c3)OCO4)ccc2C)c1 (centres undefined) | 78.6 | . | . | . | . | 70.8
COC(=O)Cn1c(=NC(=O)c2nc3ccccc3s2)sc2cc(S(N)(=O)=O)ccc21 | 94.8 | . | . | . | . | 94.2
Oc1ccc(N=C/C=C/c2ccc(Br)cc2)cc1-c1nc2ccccc2s1 | 23.0 | . | . | . | . | 5.8

Compound activity deposited in PubChem BioAssay by several laboratories.
